Experimental data from ChEMBL document CHEMBL1781959, “Synthesis and in vitro antitumor activity of substituted quinazoline and quinoxaline derivatives: search for anticancer agent” (Eur J Med Chem, 2011).

system: MDA-MB-231; experiment: Anticancer activity against human MDA-MB-231 cells assessed as cell growth promotion at 10^-5 M after 48 hrs by SRB assay relative to control; type: functional

SMILES	Activity
O=C(Nc1ccccc1C(=O)Nc1ccc(/C=C/c2ccc(Cl)cc2)cc1)c1ccco1	102%

system: not listed separately; experiment: Anticancer activity against human […] cells assessed as cell growth promotion at 10^-5 M after 48 hrs by SRB assay relative to control; type: functional

SMILES	Activity
O=C(Nc1ccccc1C(=O)Nc1ccc(/C=C/c2ccc(Cl)cc2)cc1)c1ccco1	120%

system: EKVX; experiment: Anticancer activity against human EKVX cells assessed as cell growth promotion at 10^-5 M after 48 hrs by SRB assay relative to control; type: functional

SMILES	Activity
O=C(Nc1ccccc1C(=O)Nc1ccc(/C=C/c2ccc(Cl)cc2)cc1)c1ccco1	80.41%

system: not listed separately; experiment: Anticancer activity against human Hs 578T cells assessed as cell growth promotion at 10^-5 M after 48 hrs by SRB assay relative to control; type: functional

SMILES	Activity
O=C(Nc1ccccc1C(=O)Nc1ccc(/C=C/c2ccc(Cl)cc2)cc1)c1ccco1	113%

system: SK-OV-3; experiment: Anticancer activity against human SKOV3 cells assessed as cell growth promotion at 10^-5 M after 48 hrs by SRB assay relative to control; type: functional

SMILES	Activity
O=C(Nc1ccccc1C(=O)Nc1ccc(/C=C/c2ccc(Cl)cc2)cc1)c1ccco1	116%

system: SR; experiment: Anticancer activity against human SR cells assessed as cell growth promotion at 10^-5 M after 48 hrs by SRB assay relative to control; type: functional

SMILES	Activity
O=C(Nc1ccccc1C(=O)Nc1ccc(/C=C/c2ccc(Cl)cc2)cc1)c1ccco1	109%

system: CAKI-1; experiment: Anticancer activity against human Caki1 cells assessed as cell growth promotion at 10^-5 M after 48 hrs by SRB assay relative to control; type: functional

SMILES	Activity
O=C(Nc1ccccc1C(=O)Nc1ccc(/C=C/c2ccc(Cl)cc2)cc1)c1ccco1	89.89%

system: MDA-MB-435; experiment: Anticancer activity against human MDA-MB-435 cells assessed as cell growth promotion at 10^-5 M after 48 hrs by SRB assay relative to control; type: functional

SMILES	Activity
O=C(Nc1ccccc1C(=O)Nc1ccc(/C=C/c2ccc(Cl)cc2)cc1)c1ccco1	101%

system: UO-31; experiment: Anticancer activity against human UO31 cells assessed as cell growth promotion at 10^-5 M after 48 hrs by SRB assay relative to control; type: functional

SMILES	Activity
O=C(Nc1ccccc1C(=O)Nc1ccc(/C=C/c2ccc(Cl)cc2)cc1)c1ccco1	83.88%

system: NCI-H460; experiment: Anticancer activity against human NCI-H460 cells assessed as cell growth promotion at 10^-5 M after 48 hrs by SRB assay relative to control; type: functional

SMILES	Activity
O=C(Nc1ccccc1C(=O)Nc1ccc(/C=C/c2ccc(Cl)cc2)cc1)c1ccco1	107%

system: NCI/ADR-RES; experiment: Anticancer activity against human NCI/ADR-RES cells assessed as cell growth promotion at 10^-5 M after 48 hrs by SRB assay relative to control; type: functional

SMILES	Activity
O=C(Nc1ccccc1C(=O)Nc1ccc(/C=C/c2ccc(Cl)cc2)cc1)c1ccco1	104%

system: A498; experiment: Anticancer activity against human A498 cells assessed as cell growth promotion at 10^-5 M after 48 hrs by SRB assay relative to control; type: functional

SMILES	Activity
O=C(Nc1ccccc1C(=O)Nc1ccc(/C=C/c2ccc(Cl)cc2)cc1)c1ccco1	69.42%

system: UACC-257; experiment: Anticancer activity against human UACC257 cells assessed as cell growth promotion at 10^-5 M after 48 hrs by SRB assay relative to control; type: functional

SMILES	Activity
O=C(Nc1ccccc1C(=O)Nc1ccc(/C=C/c2ccc(Cl)cc2)cc1)c1ccco1	112%

system: SF-268; experiment: Anticancer activity against human SF268 cells assessed as cell growth promotion at 10^-5 M after 48 hrs by SRB assay relative to control; type: functional

SMILES	Activity
O=C(Nc1ccccc1C(=O)Nc1ccc(/C=C/c2ccc(Cl)cc2)cc1)c1ccco1	107%

system: SNB-19; experiment: Anticancer activity against human SNB19 cells assessed as cell growth promotion at 10^-5 M after 48 hrs by SRB assay relative to control; type: functional

SMILES	Activity
O=C(Nc1ccccc1C(=O)Nc1ccc(/C=C/c2ccc(Cl)cc2)cc1)c1ccco1	107%

system: CCRF-CEM; experiment: Anticancer activity against human CCRF-CEM cells assessed as cell growth promotion at 10^-5 M after 48 hrs by SRB assay relative to control; type: functional

SMILES	Activity
O=C(Nc1ccccc1C(=O)Nc1ccc(/C=C/c2ccc(Cl)cc2)cc1)c1ccco1	103%

system: HCT-116; experiment: Anticancer activity against human HCT116 cells assessed as cell growth promotion at 10^-5 M after 48 hrs by SRB assay relative to control; type: functional

SMILES	Activity
O=C(Nc1ccccc1C(=O)Nc1ccc(/C=C/c2ccc(Cl)cc2)cc1)c1ccco1	108%

system: OVCAR-3; experiment: Anticancer activity against human OVCAR3 cells assessed as cell growth promotion at 10^-5 M after 48 hrs by SRB assay relative to control; type: functional

SMILES	Activity
O=C(Nc1ccccc1C(=O)Nc1ccc(/C=C/c2ccc(Cl)cc2)cc1)c1ccco1	109%

system: Malme-3M; experiment: Anticancer activity against human MALME-3M cells assessed as cell growth promotion at 10^-5 M after 48 hrs by SRB assay relative to control; type: functional

SMILES	Activity
O=C(Nc1ccccc1C(=O)Nc1ccc(/C=C/c2ccc(Cl)cc2)cc1)c1ccco1	115%

system: SW-620; experiment: Anticancer activity against human SW620 cells assessed as cell growth promotion at 10^-5 M after 48 hrs by SRB assay relative to control; type: functional

SMILES	Activity
O=C(Nc1ccccc1C(=O)Nc1ccc(/C=C/c2ccc(Cl)cc2)cc1)c1ccco1	106%

system: HOP-62; experiment: Anticancer activity against human HOP62 cells assessed as cell growth promotion at 10^-5 M after 48 hrs by SRB assay relative to control; type: functional

SMILES	Activity
O=C(Nc1ccccc1C(=O)Nc1ccc(/C=C/c2ccc(Cl)cc2)cc1)c1ccco1	104%

system: SK-MEL-5; experiment: Anticancer activity against human SK-MEL-5 cells assessed as cell growth promotion at 10^-5 M after 48 hrs by SRB assay relative to control; type: functional

SMILES	Activity
O=C(Nc1ccccc1C(=O)Nc1ccc(/C=C/c2ccc(Cl)cc2)cc1)c1ccco1	105%

system: K562; experiment: Anticancer activity against human K562 cells assessed as cell growth promotion at 10^-5 M after 48 hrs by SRB assay relative to control; type: functional

SMILES	Activity
O=C(Nc1ccccc1C(=O)Nc1ccc(/C=C/c2ccc(Cl)cc2)cc1)c1ccco1	95.66%

system: RXF 393; experiment: Anticancer activity against human RXF393 cells assessed as cell growth promotion at 10^-5 M after 48 hrs by SRB assay relative to control; type: functional

SMILES	Activity
O=C(Nc1ccccc1C(=O)Nc1ccc(/C=C/c2ccc(Cl)cc2)cc1)c1ccco1	117%

system: HCT-15; experiment: Anticancer activity against human HCT15 cells assessed as cell growth promotion at 10^-5 M after 48 hrs by SRB assay relative to control; type: functional

SMILES	Activity
O=C(Nc1ccccc1C(=O)Nc1ccc(/C=C/c2ccc(Cl)cc2)cc1)c1ccco1	109%

system: NCI-H23; experiment: Anticancer activity against human NCI-H23 cells assessed as cell growth promotion at 10^-5 M after 48 hrs by SRB assay relative to control; type: functional

SMILES	Activity
O=C(Nc1ccccc1C(=O)Nc1ccc(/C=C/c2ccc(Cl)cc2)cc1)c1ccco1	95.98%

system: HL-60(TB); experiment: Anticancer activity against human HL-60(TB) cells assessed as cell growth promotion at 10^-5 M after 48 hrs by SRB assay relative to control; type: functional
Procedure, shortened: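 NCI-60 single-dose screen: compound at 10^-5 M, 48 h at 37 °C, 5% CO2; cells grown in RPMI 1640 with 5% FBS and 2 mM L-glutamine, pre-incubated 24 h before dosing. Adherent cells fixed with cold TCA; endpoint is sulforhodamine B protein staining. Percent growth of treated cells is reported relative to untreated control.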

SMILES	Activity
O=C(Nc1ccccc1C(=O)Nc1ccc(/C=C/c2ccc(Cl)cc2)cc1)c1ccco1	96.67%

system: 786-0; experiment: Anticancer activity against human 786-0 cells assessed as cell growth promotion at 10^-5 M after 48 hrs by SRB assay relative to control; type: functional

SMILES	Activity
O=C(Nc1ccccc1C(=O)Nc1ccc(/C=C/c2ccc(Cl)cc2)cc1)c1ccco1	103%

system: M14; experiment: Anticancer activity against human M14 cells assessed as cell growth promotion at 10^-5 M after 48 hrs by SRB assay relative to control; type: functional

SMILES	Activity
O=C(Nc1ccccc1C(=O)Nc1ccc(/C=C/c2ccc(Cl)cc2)cc1)c1ccco1	107%

system: MOLT-4; experiment: Anticancer activity against human MOLT4 cells assessed as cell growth promotion at 10^-5 M after 48 hrs by SRB assay relative to control; type: functional

SMILES	Activity
O=C(Nc1ccccc1C(=O)Nc1ccc(/C=C/c2ccc(Cl)cc2)cc1)c1ccco1	100%

system: U-251; experiment: Anticancer activity against human U251 cells assessed as cell growth promotion at 10^-5 M after 48 hrs by SRB assay relative to control; type: functional

SMILES	Activity
O=C(Nc1ccccc1C(=O)Nc1ccc(/C=C/c2ccc(Cl)cc2)cc1)c1ccco1	107%

system: UACC-62; experiment: Anticancer activity against human UACC62 cells assessed as cell growth promotion at 10^-5 M after 48 hrs by SRB assay relative to control; type: functional

SMILES	Activity
O=C(Nc1ccccc1C(=O)Nc1ccc(/C=C/c2ccc(Cl)cc2)cc1)c1ccco1	101%

system: SN12C; experiment: Anticancer activity against human SN12C cells assessed as cell growth promotion at 10^-5 M after 48 hrs by SRB assay relative to control; type: functional

SMILES	Activity
O=C(Nc1ccccc1C(=O)Nc1ccc(/C=C/c2ccc(Cl)cc2)cc1)c1ccco1	103%

system: T47D; experiment: Anticancer activity against human T47D cells assessed as cell growth promotion at 10^-5 M after 48 hrs by SRB assay relative to control; type: functional

SMILES	Activity
O=C(Nc1ccccc1C(=O)Nc1ccc(/C=C/c2ccc(Cl)cc2)cc1)c1ccco1	106%

system: HT-29; experiment: Anticancer activity against human HT-29 cells assessed as cell growth promotion at 10^-5 M after 48 hrs by SRB assay relative to control; type: functional

SMILES	Activity
O=C(Nc1ccccc1C(=O)Nc1ccc(/C=C/c2ccc(Cl)cc2)cc1)c1ccco1	103%

system: OVCAR-5; experiment: Anticancer activity against human OVCAR5 cells assessed as cell growth promotion at 10^-5 M after 48 hrs by SRB assay relative to control; type: functional

SMILES	Activity
O=C(Nc1ccccc1C(=O)Nc1ccc(/C=C/c2ccc(Cl)cc2)cc1)c1ccco1	108%

system: NCI-H322M; experiment: Anticancer activity against human NCI-H322M cells assessed as cell growth promotion at 10^-5 M after 48 hrs by SRB assay relative to control; type: functional

SMILES	Activity
O=C(Nc1ccccc1C(=O)Nc1ccc(/C=C/c2ccc(Cl)cc2)cc1)c1ccco1	110%

system: KM12; experiment: Anticancer activity against human KM12 cells assessed as cell growth promotion at 10^-5 M after 48 hrs by SRB assay relative to control; type: functional

SMILES	Activity
O=C(Nc1ccccc1C(=O)Nc1ccc(/C=C/c2ccc(Cl)cc2)cc1)c1ccco1	110%
